Laboratory results reported in ChEMBL document CHEMBL4689842, “EUbOPEN Chemogenomics Library wave 1” (2021).
Several values for one entry are separate records, joined by “and”; a condition that tells them apart may be missing. Equal entries are not always repeated.

How the values were obtained:
Format in all cases: toxicity, cell-based
U2OS [1] = experiment: Incucyte cell viability with U2OS; details: human, 10 µM, compound concentration 10 uM; also: filed as whole numbers so only -1 and 0 and 1 occur
HEK-293T [2] = experiment: Multiplex assay against HEK293T; details: human, 1 µM, compound concentration 1 uM;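 as to Population Tubulin-Different-Phenotype (%): share of the cells with healthy nuclei that show this phenotype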
Procedure, shortened: (§1)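 With compound added, live cells were imaged on a CQ1 microscope at 37°C and 5% CO2; staining with Hoechst33342, BioTracker Green Microtubule Cytoskeleton Dye, MitoTracker Red and Annexin V Alexa Fluor 680 had been done at seeding. The CellPathfinder machine-learning gating scheme split cells into Hoechst high-intensity objects or normal cells, normal cells into healthy, pyknosed or fragmented nuclei, and pyknosed cells into mitotic or apoptotic. The tubulin, mitochondrial-mass and membrane-permeability phenotypes are per cents of healthy-nucleus cells.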

Fibroblast [3] = experiment: Multiplex assay against human fibroblast; details: 1 µM, compound concentration 1 uM; procedure, shortened: as §1
U2OS [4] = experiment: Multiplex assay against U2OS; details: human, 1 µM, compound concentration 1 uM; procedure, shortened: as §1
Fibroblast [5] = experiment: Incucyte cell viability with human fibroblast; details: 10 µM, compound concentration 10 uM; also: filed as whole numbers so only -1 and 0 and 1 occur
HEK-293T [6] = experiment: Incucyte cell viability with HEK293T; details: human, 10 µM, compound concentration 10 uM; also: filed as whole numbers so only -1 and 0 and 1 occur
[7] = 6 h, replicate number 1, timepoint 6 hours
[8] = 12 h, replicate number 1, timepoint 12 hours
[9] = 12 h, replicate number 2, timepoint 12 hours
[10] = 18 h, replicate number 1, timepoint 18 hours
[11] = 24 h, replicate number 1, timepoint 24 hours
[12] = 0 h, replicate number 1, timepoint 0 hours

CC[C@@H]1C(=O)N(C)c2cnc(Nc3ccc(C(=O)N[C@H]4CC[C@H](N5CCN(CC6CC6)CC5)CC4)cc3OC)nc2N1C(C)C [VOLASERTIB]
Growth Rate (U2OS [1]; 0 h, replicate number 2, timepoint 0 hours): 0 | Growth Rate (U2OS [1]; [7]): 1 | Growth Rate (U2OS [1]; [8]): 0 | Growth Rate (U2OS [1]; [9]): 1 | Growth Rate (U2OS [1]; [10]): 0 | Growth Rate (U2OS [1]; [11]): 0 | Population Apoptotic (%) (HEK-293T [2]; 12 h, replicate 1): 44% and 18% | Population Fragmented Nuclei (%) (HEK-293T [2]; 12 h, replicate 1): 29% and 10% | Population Healthy Nuclei (%) (HEK-293T [2]; 12 h, replicate 1): 31% and 58% | Population Hoechst High Intensity Objects (%) (HEK-293T [2]; 12 h, replicate 1): 18% and 13% | Population Membrane Permeable-Phenotype (%) (HEK-293T [2]; 12 h, replicate 1): 15% and 21% | Population Mitotic Cells (%) (HEK-293T [2]; 12 h, replicate 1): 55% and 81% | Population Normal (%) (HEK-293T [2]; 12 h, replicate 1): 81% and 86% | Population Pyknosed Nuclei (%) (HEK-293T [2]; 12 h, replicate 1): 38% and 30% | Population Tubulin-Different-Phenotype (%) (HEK-293T [2]; 12 h, replicate 1): 77% and 61% | Total Cell Count (HEK-293T [2]; 12 h, replicate 1): 539 and 544 | Population Fragmented Nuclei (%) (HEK-293T [2]; 12 h, replicate 2): 3% | Population Healthy Nuclei (%) (HEK-293T [2]; 12 h, replicate 2): 76% | Population Hoechst High Intensity Objects (%) (HEK-293T [2]; 12 h, replicate 2): 2% and 5% | Population Membrane Permeable-Phenotype (%) (HEK-293T [2]; 12 h, replicate 2): 18% and 12% | Population Mitochondria Different-Phenotype (%) (HEK-293T [2]; 12 h, replicate 2): 31% and 62% | Population Mitotic Cells (%) (HEK-293T [2]; 12 h, replicate 2): 93% and 80% | Population Normal (%) (HEK-293T [2]; 12 h, replicate 2): 97% and 94% | Population Pyknosed Nuclei (%) (HEK-293T [2]; 12 h, replicate 2): 19% | Population Tubulin-Different-Phenotype (%) (HEK-293T [2]; 12 h, replicate 2): 87% and 96% | Total Cell Count (HEK-293T [2]; 12 h, replicate 2): 982 and 1003 | Population Healthy Nuclei (%) (HEK-293T [2]; 24 h, replicate 1): 30% and 54% | Population Hoechst High Intensity Objects (%) (HEK-293T [2]; 24 h, replicate 1): 21% and 9% | Population Membrane Permeable-Phenotype (%) (HEK-293T [2]; 24 h, replicate 1): 9% and 11% | Population Mitotic Cells (%) (HEK-293T [2]; 24 h, replicate 1): 53% and 84% | Population Normal (%) (HEK-293T [2]; 24 h, replicate 1): 78% and 90% | Population Pyknosed Nuclei (%) (HEK-293T [2]; 24 h, replicate 1): 36% and 34% | Population Tubulin-Different-Phenotype (%) (HEK-293T [2]; 24 h, replicate 1): 77% and 76% | Total Cell Count (HEK-293T [2]; 24 h, replicate 1): 579 and 547 | Population Apoptotic (%) (HEK-293T [2]; 24 h, replicate 2): 6% and 12% | Population Fragmented Nuclei (%) (HEK-293T [2]; 24 h, replicate 2): 3% and 7% | Population Healthy Nuclei (%) (HEK-293T [2]; 24 h, replicate 2): 47% and 61% | Population Hoechst High Intensity Objects (%) (HEK-293T [2]; 24 h, replicate 2): 3% and 6% | Population Membrane Permeable-Phenotype (%) (HEK-293T [2]; 24 h, replicate 2): 7% and 10% | Population Mitochondria Different-Phenotype (%) (HEK-293T [2]; 24 h, replicate 2): 28% and 53% | Population Mitotic Cells (%) (HEK-293T [2]; 24 h, replicate 2): 93% and 87% | Population Normal (%) (HEK-293T [2]; 24 h, replicate 2): 96% and 93% | Population Pyknosed Nuclei (%) (HEK-293T [2]; 24 h, replicate 2): 48% and 30% | Population Tubulin-Different-Phenotype (%) (HEK-293T [2]; 24 h, replicate 2): 91% and 83% | Total Cell Count (HEK-293T [2]; 24 h, replicate 2): 956 and 1101 | Population Apoptotic (%) (Fibroblast [3]; 12 h, replicate 1): 76% and 71% | Population Fragmented Nuclei (%) (Fibroblast [3]; 12 h, replicate 1): 43% and 28% | Population Healthy Nuclei (%) (Fibroblast [3]; 12 h, replicate 1): 42% and 54% | Population Hoechst High Intensity Objects (%) (Fibroblast [3]; 12 h, replicate 1): 14% and 22% | Population Membrane Permeable-Phenotype (%) (Fibroblast [3]; 12 h, replicate 1): 9% and 7% | Population Mitochondria Different-Phenotype (%) (Fibroblast [3]; 12 h, replicate 1): 6% and 11% | Population Mitotic Cells (%) (Fibroblast [3]; 12 h, replicate 1): 24% and 28% | Population Normal (%) (Fibroblast [3]; 12 h, replicate 1): 85% and 77% | Population Pyknosed Nuclei (%) (Fibroblast [3]; 12 h, replicate 1): 13% and 16% | Total Cell Count (Fibroblast [3]; 12 h, replicate 1): 213 and 342 | Population Apoptotic (%) (Fibroblast [3]; 12 h, replicate 2): 53% and 50% | Population Fragmented Nuclei (%) (Fibroblast [3]; 12 h, replicate 2): 48% and 67% | Population Healthy Nuclei (%) (Fibroblast [3]; 12 h, replicate 2): 32% and 24% | Population Hoechst High Intensity Objects (%) (Fibroblast [3]; 12 h, replicate 2): 36% and 43% | Population Membrane Permeable-Phenotype (%) (Fibroblast [3]; 12 h, replicate 2): 17% and 16% | Population Mitochondria Different-Phenotype (%) (Fibroblast [3]; 12 h, replicate 2): 26% and 33% | Population Mitotic Cells (%) (Fibroblast [3]; 12 h, replicate 2): 46% and 50% | Population Normal (%) (Fibroblast [3]; 12 h, replicate 2): 63% and 56% | Population Pyknosed Nuclei (%) (Fibroblast [3]; 12 h, replicate 2): 18% and 8% | Population Tubulin-Different-Phenotype (%) (Fibroblast [3]; 12 h, replicate 2): 78% and 58% | Total Cell Count (Fibroblast [3]; 12 h, replicate 2): 111 and 87 | Population Apoptotic (%) (Fibroblast [3]; 24 h, replicate 1): 84% and 80% | Population Fragmented Nuclei (%) (Fibroblast [3]; 24 h, replicate 1): 23% and 37% | Population Healthy Nuclei (%) (Fibroblast [3]; 24 h, replicate 1): 52% and 50% | Population Hoechst High Intensity Objects (%) (Fibroblast [3]; 24 h, replicate 1): 31% and 16% | Population Membrane Permeable-Phenotype (%) (Fibroblast [3]; 24 h, replicate 1): 7% | Population Mitotic Cells (%) (Fibroblast [3]; 24 h, replicate 1): 15% and 19% | Population Normal (%) (Fibroblast [3]; 24 h, replicate 1): 68% and 83% | Population Pyknosed Nuclei (%) (Fibroblast [3]; 24 h, replicate 1): 24% and 11% | Total Cell Count (Fibroblast [3]; 24 h, replicate 1): 319 and 221 | Population Apoptotic (%) (Fibroblast [3]; 24 h, replicate 2): 100% and 64% | Population Fragmented Nuclei (%) (Fibroblast [3]; 24 h, replicate 2): 62% and 44% | Population Healthy Nuclei (%) (Fibroblast [3]; 24 h, replicate 2): 36% and 33% | Population Hoechst High Intensity Objects (%) (Fibroblast [3]; 24 h, replicate 2): 38% | Population Membrane Permeable-Phenotype (%) (Fibroblast [3]; 24 h, replicate 2): 5% and 13% | Population Mitochondria Different-Phenotype (%) (Fibroblast [3]; 24 h, replicate 2): 22% and 45% | Population Normal (%) (Fibroblast [3]; 24 h, replicate 2): 61% | Population Tubulin-Different-Phenotype (%) (Fibroblast [3]; 24 h, replicate 2): 27% and 72% | Total Cell Count (Fibroblast [3]; 24 h, replicate 2): 81 and 106 | Population Apoptotic (%) (U2OS [4]; 12 h, replicate 1): 60% and 78% | Population Fragmented Nuclei (%) (U2OS [4]; 12 h, replicate 1): 8% and 12% | Population Healthy Nuclei (%) (U2OS [4]; 12 h, replicate 1): 81% and 61% | Population Hoechst High Intensity Objects (%) (U2OS [4]; 12 h, replicate 1): 4% and 3% | Population Membrane Permeable-Phenotype (%) (U2OS [4]; 12 h, replicate 1): 46% and 31% | Population Mitochondria Different-Phenotype (%) (U2OS [4]; 12 h, replicate 1): 32% and 71% | Population Mitotic Cells (%) (U2OS [4]; 12 h, replicate 1): 40% and 21% | Population Normal (%) (U2OS [4]; 12 h, replicate 1): 95% and 96% | Population Pyknosed Nuclei (%) (U2OS [4]; 12 h, replicate 1): 10% and 25% | Population Tubulin-Different-Phenotype (%) (U2OS [4]; 12 h, replicate 1): 88% and 100% | Total Cell Count (U2OS [4]; 12 h, replicate 1): 145 and 156 | Population Apoptotic (%) (U2OS [4]; 12 h, replicate 2): 75% and 76% | Population Fragmented Nuclei (%) (U2OS [4]; 12 h, replicate 2): 11% and 18% | Population Healthy Nuclei (%) (U2OS [4]; 12 h, replicate 2): 82% and 57% | Population Hoechst High Intensity Objects (%) (U2OS [4]; 12 h, replicate 2): 21% and 7% | Population Membrane Permeable-Phenotype (%) (U2OS [4]; 12 h, replicate 2): 30% and 61% | Population Mitochondria Different-Phenotype (%) (U2OS [4]; 12 h, replicate 2): 46% and 96% | Population Mitotic Cells (%) (U2OS [4]; 12 h, replicate 2): 25% and 24% | Population Normal (%) (U2OS [4]; 12 h, replicate 2): 78% and 92% | Population Tubulin-Different-Phenotype (%) (U2OS [4]; 12 h, replicate 2): 94% | Total Cell Count (U2OS [4]; 12 h, replicate 2): 110 and 80 | Population Apoptotic (%) (U2OS [4]; 24 h, replicate 1): 66% and 77% | Population Fragmented Nuclei (%) (U2OS [4]; 24 h, replicate 1): 10% | Population Healthy Nuclei (%) (U2OS [4]; 24 h, replicate 1): 76% and 58% | Population Hoechst High Intensity Objects (%) (U2OS [4]; 24 h, replicate 1): 5% | Population Membrane Permeable-Phenotype (%) (U2OS [4]; 24 h, replicate 1): 28% and 82% | Population Mitochondria Different-Phenotype (%) (U2OS [4]; 24 h, replicate 1): 38% and 96% | Population Mitotic Cells (%) (U2OS [4]; 24 h, replicate 1): 33% and 22% | Population Normal (%) (U2OS [4]; 24 h, replicate 1): 94% | Population Pyknosed Nuclei (%) (U2OS [4]; 24 h, replicate 1): 14% and 23% | Population Tubulin-Different-Phenotype (%) (U2OS [4]; 24 h, replicate 1): 78% | Total Cell Count (U2OS [4]; 24 h, replicate 1): 159 and 158 | Population Apoptotic (%) (U2OS [4]; 24 h, replicate 2): 65% and 61% | Population Fragmented Nuclei (%) (U2OS [4]; 24 h, replicate 2): 18% and 15% | Population Healthy Nuclei (%) (U2OS [4]; 24 h, replicate 2): 48% and 67% | Population Hoechst High Intensity Objects (%) (U2OS [4]; 24 h, replicate 2): 10% and 12% | Population Membrane Permeable-Phenotype (%) (U2OS [4]; 24 h, replicate 2): 86% | Population Mitochondria Different-Phenotype (%) (U2OS [4]; 24 h, replicate 2): 100% and 57% | Population Mitotic Cells (%) (U2OS [4]; 24 h, replicate 2): 34% and 38% | Population Normal (%) (U2OS [4]; 24 h, replicate 2): 89% and 87% | Population Pyknosed Nuclei (%) (U2OS [4]; 24 h, replicate 2): 32% and 17% | Population Tubulin-Different-Phenotype (%) (U2OS [4]; 24 h, replicate 2): 100% and 71% | Total Cell Count (U2OS [4]; 24 h, replicate 2): 83 and 123 | Growth Rate (Fibroblast [5]; [12]): 0 | Growth Rate (Fibroblast [5]; [8]): 0 | Growth Rate (Fibroblast [5]; [9]): 1 | Growth Rate (Fibroblast [5]; [10]): 0 | Growth Rate (Fibroblast [5]; [11]): 0 | Growth Rate (HEK-293T [6]; [12]): 0 | Growth Rate (HEK-293T [6]; [7]): 0 | Growth Rate (HEK-293T [6]; [8]): 0 | Growth Rate (HEK-293T [6]; [10]): 0 | Growth Rate (HEK-293T [6]; [11]): 0
